Experiment: Plasma pharmacokinetics
Assay type: in vivo, human
Conditions: for AUC(0-t) / AUC / Vd/F / half-life / k el / Cmax / concentration at 15 day / MRT: human, plasma, 10 mg; for AUC: AUCss; for Vd/F: V z/F; for Cmax: C max; for concentration at 15 day: Css; for Css, max, Mean ± SD: C1D15, 10 mg p.o.
Method in brief: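 Test compound was given at 10 mg orally, either continuously daily or 3 weeks on/1 week off. Plasma PK was sampled on cycle 1 day 1 after a single dose for Tmax, Cmax, AUC0-24h, AUC0-t, AUC0-∞, λz, t1/2, CL/F, Vz/F, %AUCex and MRT. After multiple doses, steady-state parameters were Css max/min/avg, Tss,max, AUCss, CLss/F, Vss/F, %Fluctuation and accumulation ratios. […]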

[1] = oral, GeoMean(%CVb), single dose, C1D1, continuous arm (n = 5)
[2] = oral, GeoMean(%CVb), single dose, C1D1, intermittent arm (n = 4)
[3] = multiple dose, C1D15, continuous arm (n=5)
[4] = multiple dose, C1D15, intermittent arm (n=4)
[5] = single dose, C1D1, continuous arm (n = 5)
[6] = single dose, C1D1, intermittent arm (n = 4)

**Q.** With `CNC(=O)c1cccc2cc(Oc3ccnc4cc(OCC5(N)CC5)c(OC)cc34)ccc12` [Lucitanib] as the compound, how does the “time at which steady state is reached (trough levels)” value (10 mg p.o. once daily) read?
**A.** ≤ 15 days

**Q.** And the AUC(0-t) (AUC0-t, GeoMean(%CVb), single dose, C1D1, continuous arm (n = 5))?
**A.** 2370 ng·h/mL

**Q.** And the AUC(0-t) (AUC0-t, GeoMean(%CVb), single dose, C1D1, intermittent arm (n = 4))?
**A.** 2720 ng·h/mL

**Q.** And the AUC (GeoMean(%CVb), multiple dose, C1D15, continuous arm (n=5))?
**A.** 6170 ng·h/mL

**Q.** And the AUC (GeoMean(%CVb), multiple dose, C1D15, intermittent arm (n=4))?
**A.** 9160 ng·h/mL

**Q.** And the AUC (Mean ± SD, multiple dose, C1D15, continuous arm (n=5))?
**A.** 6670 ± 2630 ng·h/mL

**Q.** And the AUC (Mean ± SD, multiple dose, C1D15, intermittent arm (n=4))?
**A.** 9680 ± 3710 ng·h/mL

**Q.** And the Vd/F (GeoMean(%CVb), single dose, C1D1, continuous arm (n = 5))?
**A.** 68 L

**Q.** What about the Vd/F (GeoMean(%CVb), single dose, C1D1, intermittent arm (n = 4)) of the same compound?
**A.** 58.1 L

**Q.** What about the Vd/F (Mean ± SD, single dose, C1D1, continuous arm (n = 5)) of the same compound?
**A.** 75.2 ± 40.2 L

**Q.** What about the Vd/F (Mean ± SD, single dose, C1D1, intermittent arm (n = 4)) of the same compound?
**A.** 60.8 ± 19.8 L

**Q.** And the half-life (t 1/2, GeoMean(%CVb), single dose, C1D1, continuous arm (n = 5))?
**A.** 21.9 h

**Q.** What about the half-life (t 1/2, GeoMean(%CVb), single dose, C1D1, intermittent arm (n = 4)) of the same compound?
**A.** 22.1 h

**Q.** And the half-life (t 1/2, Mean ± SD, single dose, C1D1, continuous arm (n = 5))?
**A.** 23.8 ± 11.8 h

**Q.** What about the half-life (t 1/2, Mean ± SD, single dose, C1D1, intermittent arm (n = 4)) of the same compound?
**A.** 24.8 ± 15.5 h

**Q.** And the k el (λ z, GeoMean(%CVb), single dose, C1D1, continuous arm (n = 5))?
**A.** 8.33e-06 s⁻¹

**Q.** And the k el (λ z, GeoMean(%CVb), single dose, C1D1, intermittent arm (n = 4))?
**A.** 8.33e-06 s⁻¹

**Q.** What about the k el (λ z, Mean ± SD, single dose, C1D1, continuous arm (n = 5)) of the same compound?
**A.** 8.33e-06 s⁻¹

**Q.** What about the k el (λ z, Mean ± SD, single dose, C1D1, intermittent arm (n = 4)) of the same compound?
**A.** 8.33e-06 s⁻¹

**Q.** And the k el (λz, Mean ± SD, multiple dose, C1D15, continuous arm (n=5))?
**A.** 5.56e-06 s⁻¹

**Q.** What about the k el (λz, Mean ± SD, multiple dose, C1D15, intermittent arm (n=4)) of the same compound?
**A.** 5.56e-06 s⁻¹

**Q.** What about the AUC(0-t) (oral, AUC0-24h, GeoMean(%CVb), single dose, C1D1, continuous arm (n = 5)) of the same compound?
**A.** 2410 ng·h/mL

**Q.** What about the AUC(0-t) (oral, AUC0-24h, GeoMean(%CVb), single dose, C1D1, intermittent arm (n = 4)) of the same compound?
**A.** 2770 ng·h/mL

**Q.** And the AUC(0-t) (oral, AUC0-24h, Mean ± SD, single dose, C1D1, continuous arm (n = 5))?
**A.** 2560 ± 858 ng·h/mL

**Q.** And the AUC(0-t) (oral, AUC0-24h, Mean ± SD, single dose, C1D1, intermittent arm (n = 4))?
**A.** 3110 ± 1890 ng·h/mL

**Q.** And the AUC(0-t) (oral, AUC0-t, Mean ± SD, single dose, C1D1, continuous arm (n = 5))?
**A.** 2510 ± 834 ng·h/mL

**Q.** What about the AUC(0-t) (oral, AUC0-t, Mean ± SD, single dose, C1D1, intermittent arm (n = 4)) of the same compound?
**A.** 3030 ± 1750 ng·h/mL

**Q.** What about the Cmax [1] of the same compound?
**A.** 261 ng/mL

**Q.** And the Cmax [2]?
**A.** 228 ng/mL

**Q.** And the concentration at 15 day (oral, avg, GeoMean(%CVb), multiple dose, C1D15, continuous arm (n=5))?
**A.** 257 ng/mL

**Q.** And the concentration at 15 day (oral, avg, GeoMean(%CVb), multiple dose, C1D15, intermittent arm (n=4))?
**A.** 382 ng/mL

**Q.** What about the concentration at 15 day (oral, avg, Mean ± SD, multiple dose, C1D15, continuous arm (n=5)) of the same compound?
**A.** 278 ± 110 ng/mL

**Q.** And the concentration at 15 day (oral, avg, Mean ± SD, multiple dose, C1D15, intermittent arm (n=4))?
**A.** 403 ± 155 ng/mL

**Q.** What about the concentration at 15 day (oral, min, GeoMean(%CVb), multiple dose, C1D15, continuous arm (n=5)) of the same compound?
**A.** 176 ng/mL

**Q.** What about the concentration at 15 day (oral, min, GeoMean(%CVb), multiple dose, C1D15, intermittent arm (n=4)) of the same compound?
**A.** 284 ng/mL

**Q.** What about the concentration at 15 day (oral, min, Mean ± SD, multiple dose, C1D15, continuous arm (n=5)) of the same compound?
**A.** 203 ± 93.5 ng/mL

**Q.** What about the concentration at 15 day (oral, min, Mean ± SD, multiple dose, C1D15, intermittent arm (n=4)) of the same compound?
**A.** 303 ± 118 ng/mL

**Q.** What about the MRT [1] of the same compound?
**A.** 32.2 h

**Q.** What about the MRT [2] of the same compound?
**A.** 32.6 h

**Q.** And the MRT (oral, Mean ± SD, single dose, C1D1, continuous arm (n = 5))?
**A.** 34.2 ± 14.3 h

**Q.** And the MRT (oral, Mean ± SD, single dose, C1D1, intermittent arm (n = 4))?
**A.** 36.3 ± 21.6 h

**Q.** What about the k el (oral, λz, GeoMean(%CVb), multiple dose, C1D15, continuous arm (n=5)) of the same compound?
**A.** 2.78e-06 s⁻¹

**Q.** What about the k el (oral, λz, GeoMean(%CVb), multiple dose, C1D15, intermittent arm (n=4)) of the same compound?
**A.** 5.56e-06 s⁻¹

**Q.** And the “Css, max, Mean ± SD” value (multiple dose, continuous arm (n=5))?
**A.** 482.80 ± 271.81 ng/mL

**Q.** And the “Css, max, Mean ± SD” value (multiple dose, intermittent arm (n=4))?
**A.** 608.50 ± 169.48 ng/mL

**Q.** And the “%Fluctuation, GeoMean(%CVb)” value [3]?
**A.** 90.75(63.71) %

**Q.** And the “%Fluctuation, Mean ± SD” value [3]?
**A.** 104.26 ± 61.47%

**Q.** What about the “CLss/F, GeoMean(%CVb)” value [3] of the same compound?
**A.** 1.62(49.01) L/hour

**Q.** And the “CLss/F, Mean ± SD” value [3]?
**A.** 1.78 ± 0.93 L/h

**Q.** And the “Css, max, GeoMean(%CVb)” value [3]?
**A.** 435.78(50.87) ng/mL

**Q.** And the “R ac, AUC (accumulation ratio based on AUC), Mean ± SD” value [3]?
**A.** 2.62 ± 0.55

**Q.** What about the “R ac, Cmax (accumulation ratio based on Cmax), Mean ± SD” value [3] of the same compound?
**A.** 1.98 ± 1.20

**Q.** What about the “Tss, max, Median” value [3] of the same compound?
**A.** 2.97 h

**Q.** What about the “%Fluctuation, GeoMean(%CVb)” value [4] of the same compound?
**A.** 79.03(27.10) %

**Q.** What about the “%Fluctuation, Mean ± SD” value [4] of the same compound?
**A.** 81.15 ± 21.54%

**Q.** And the “CLss/F, GeoMean(%CVb)” value [4]?
**A.** 1.09(40.16) L/hour

**Q.** What about the “CLss/F, Mean ± SD” value [4] of the same compound?
**A.** 1.15 ± 0.45 L/h

**Q.** What about the “Css, max, GeoMean(%CVb)” value [4] of the same compound?
**A.** 590.42(29.26) ng/mL

**Q.** What about the “R ac, AUC (accumulation ratio based on AUC), Mean ± SD” value [4] of the same compound?
**A.** 3.38 ± 0.84

**Q.** And the “R ac, Cmax (accumulation ratio based on Cmax), Mean ± SD” value [4]?
**A.** 2.67 ± 0.69

**Q.** And the “Tss, max, Median” value [4]?
**A.** 1.98 h

**Q.** What about the “%AUCex, GeoMean(%CVb)” value [5] of the same compound?
**A.** 47.22(22.24) %

**Q.** And the “%AUCex, Mean ± SD” value [5]?
**A.** 48.16 ± 10.87%

**Q.** What about the “CL/F, GeoMean(%CVb)” value [5] of the same compound?
**A.** 2.15(57.72) L/hour

**Q.** What about the “CL/F, Mean ± SD” value [5] of the same compound?
**A.** 2.44 ± 1.5048 L/h

**Q.** And the “%AUCex, GeoMean(%CVb)” value [6]?
**A.** 46.33(29.69) %

**Q.** What about the “%AUCex, Mean ± SD” value [6] of the same compound?
**A.** 47.96 ± 15.75%

**Q.** What about the “CL/F, GeoMean(%CVb)” value [6] of the same compound?
**A.** 1.83(105.30) L/hour

**Q.** And the “CL/F, Mean ± SD” value [6]?
**A.** 2.24 ± 1.21 L/h

**Q.** What about the “exposure (Cmax, AUC0-24h) at steady state relative to day 1” value (steady state vs day 1, 10 mg p.o.) of the same compound?
**A.** two to three times
